{"source": "ChEMBL document CHEMBL1152202", "about": "“Synthesis and biological evaluation of helicid analogues as mushroom tyrosinase inhibitors” (Bioorg Med Chem Lett, 2008)", "key": {"[1]": {"biological_target": "T1, Tyrosinase (Agaricus bisporus) (UniProt O42713)", "T1 sequence (whole entry)": "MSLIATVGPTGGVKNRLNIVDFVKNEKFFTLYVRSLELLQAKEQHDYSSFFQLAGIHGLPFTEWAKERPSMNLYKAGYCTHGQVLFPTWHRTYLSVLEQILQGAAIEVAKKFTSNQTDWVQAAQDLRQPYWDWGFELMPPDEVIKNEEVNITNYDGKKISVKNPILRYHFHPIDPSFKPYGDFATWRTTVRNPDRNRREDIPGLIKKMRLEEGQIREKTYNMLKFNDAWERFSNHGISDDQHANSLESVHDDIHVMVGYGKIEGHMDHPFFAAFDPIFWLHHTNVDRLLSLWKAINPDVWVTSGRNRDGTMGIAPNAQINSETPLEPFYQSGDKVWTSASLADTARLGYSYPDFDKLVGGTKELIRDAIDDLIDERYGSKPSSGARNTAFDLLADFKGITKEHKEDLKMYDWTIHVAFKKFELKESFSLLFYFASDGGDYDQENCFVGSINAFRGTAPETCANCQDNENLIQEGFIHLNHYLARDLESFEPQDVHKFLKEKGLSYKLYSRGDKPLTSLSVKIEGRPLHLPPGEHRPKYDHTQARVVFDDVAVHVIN", "assay": "Inhibition of mushroom tyrosinase assessed as 3,4-dihydroxy-L-phenylalanine oxidation at 0.1 mM", "procedure,_shortened": "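Mushroom tyrosinase was the enzyme source. Activity was reported as IC50 in mM, with compounds tested up to 3.0 mM, and as percent inhibition at 0.1 mM. Values are means of three separate experiments.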"}, "[2]": {"biological_target": "T2, Tyrosinase (Agaricus bisporus, UniProt O42713)", "T2 sequence (O42713 whole entry)": "T1 sequence (whole entry)", "assay": "Inhibition of mushroom tyrosinase assessed as 3,4-dihydroxy-L-phenylalanine oxidation"}, "[3]": {"system": "Mus musculus", "assay": "Toxicity in mouse assessed by autopsy at 1200 mg/kg, po administered as single gavage dose after 20 days", "assay_type": "organism-based", "parameters": "dose 1200 mg/kg, route oral", "conditions": "in vivo, 480 h", "procedure,_shortened": "(§1)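 Acute oral toxicity in mice: one 1200 mg/kg dose given by gavage. Clinical symptoms and mortality were followed for 20 days. Animals were autopsied at the end of the 20-day period, and organs were examined for gross changes.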"}, "[4]": {"system": "Mus musculus", "assay": "Toxicity in mouse assessed as mortality at 1200 mg/kg, po administered as single gavage dose after 20 days", "assay_type": "organism-based", "parameters": "dose 1200 mg/kg, route oral", "conditions": "in vivo, 480 h", "procedure,_shortened": "as §1"}}, "note": "The source made the active and inactive calls. The rule behind the calls is not given here.", "data": [{"smiles": "COP(=O)(OC)OC[C@H]1O[C@@H](Oc2ccc(C=O)cc2)[C@H](O)[C@H](O)[C@@H]1O", "values": [{"measurement": "inhibition", "setting": "[1]", "value": 24, "unit": "%"}, {"measurement": "IC50", "setting": "[2]", "value": 430, "unit": "µM"}]}, {"smiles": "O=Cc1ccc(O[C@@H]2O[C@@H]3CO[C@@H](c4ccccc4)O[C@H]3[C@@H](O)[C@H]2O)cc1", "values": [{"measurement": "Activity", "setting": "[3]", "value": "Non-toxic"}, {"measurement": "inhibition", "setting": "[1]", "value": 77, "unit": "%"}, {"measurement": "Activity", "setting": "[4]", "value": "Non-toxic"}, {"measurement": "IC50", "setting": "[2]", "value": 52, "unit": "µM"}]}, {"smiles": "CC(=O)OC[C@H]1O[C@@H](O[C@H]2[C@H](OC(C)=O)[C@@H](OC(C)=O)[C@H](Oc3ccc(C=O)cc3)O[C@@H]2COC(C)=O)[C@H](OC(C)=O)[C@@H](OC(C)=O)[C@H]1OC(C)=O", "values": [{"measurement": "inhibition", "setting": "[1]", "value": 5, "unit": "%"}, {"measurement": "IC50", "setting": "[2]", "value": "> 3000", "unit": "µM"}]}, {"smiles": "CC(=O)OC[C@H]1O[C@@H](Oc2ccc(C=O)cc2)[C@H](OC(C)=O)[C@@H](OC(C)=O)[C@@H]1OC(C)=O", "values": [{"measurement": "Activity", "setting": "[1]", "value": "inactive"}, {"measurement": "IC50", "setting": "[2]", "value": "> 3000", "unit": "µM"}]}, {"smiles": "O=Cc1ccc(O[C@@H]2OC[C@@H](O)[C@@H](O)[C@H]2O)cc1", "values": [{"measurement": "inhibition", "setting": "[1]", "value": 42, "unit": "%"}, {"measurement": "IC50", "setting": "[2]", "value": 280, "unit": "µM"}]}, {"smiles": "O=Cc1ccc(O[C@@H]2OC[C@@H](OC(=O)c3ccccc3)[C@@H](OC(=O)c3ccccc3)[C@H]2OC(=O)c2ccccc2)cc1", "values": [{"measurement": "Activity", "setting": "[1]", "value": "inactive"}, {"measurement": "IC50", "setting": "[2]", "value": "> 3000", "unit": "µM"}]}, {"smiles": "CC1(C)O[C@@H]2[C@H](O)[C@@H](CO)O[C@@H](Oc3ccc(C=O)cc3)[C@@H]2O1", "values": [{"measurement": "inhibition", "setting": "[1]", "value": 13, "unit": "%"}, {"measurement": "IC50", "setting": "[2]", "value": 620, "unit": "µM"}]}, {"smiles": "O=Cc1ccc(O[C@@H]2O[C@H](CO)[C@@H](O)[C@H](O)[C@H]2O)cc1", "values": [{"measurement": "Activity", "setting": "[3]", "value": "Non-toxic"}, {"measurement": "inhibition", "setting": "[1]", "value": 30, "unit": "%"}, {"measurement": "Activity", "setting": "[4]", "value": "Non-toxic"}, {"measurement": "IC50", "setting": "[2]", "value": 940, "unit": "µM"}]}, {"smiles": "O=Cc1ccc(O[C@@H]2O[C@H](CO)[C@@H](O)[C@@H](O)[C@H]2O)cc1", "note": "[HELICIDE]", "values": [{"measurement": "inhibition", "setting": "[1]", "value": 10, "unit": "%"}, {"measurement": "IC50", "setting": "[2]", "value": 2540, "unit": "µM"}]}, {"smiles": "O=Cc1ccc(O[C@@H]2O[C@H](COC(c3ccccc3)(c3ccccc3)c3ccccc3)[C@@H](O)[C@@H](O)[C@H]2O)cc1", "values": [{"measurement": "Activity", "setting": "[1]", "value": "inactive"}, {"measurement": "IC50", "setting": "[2]", "value": "> 3000", "unit": "µM"}]}, {"smiles": "OC[C@H]1O[C@@H](Oc2ccc(O)cc2)[C@H](O)[C@@H](O)[C@@H]1O", "values": [{"measurement": "Activity", "setting": "[1]", "value": "inactive"}]}, {"smiles": "CC(=O)O[C@H]1[C@@H](OC(C)=O)[C@H](Oc2ccc(C=O)cc2)O[C@H](CO)[C@H]1OC(C)=O", "values": [{"measurement": "Activity", "setting": "[1]", "value": "inactive"}, {"measurement": "IC50", "setting": "[2]", "value": "> 3000", "unit": "µM"}]}, {"smiles": "O=Cc1ccc(O)cc1", "note": "[4-HYDROXYBENZALDEHYDE]", "values": [{"measurement": "inhibition", "setting": "[1]", "value": 15, "unit": "%"}, {"measurement": "IC50", "setting": "[2]", "value": 1120, "unit": "µM"}]}, {"smiles": "COc1ccc(/C=C/C(=O)O)cc1", "values": [{"measurement": "inhibition", "setting": "[1]", "value": 22, "unit": "%"}]}]}
